Columns and labels:
Peregrin = biological target: T1, Peregrin (Homo sapiens, UniProt P55201); experiment: Binding affinity to BRPF1 (unknown origin) by Isothermal titration calorimetry
T1 sequence (P55201 whole entry): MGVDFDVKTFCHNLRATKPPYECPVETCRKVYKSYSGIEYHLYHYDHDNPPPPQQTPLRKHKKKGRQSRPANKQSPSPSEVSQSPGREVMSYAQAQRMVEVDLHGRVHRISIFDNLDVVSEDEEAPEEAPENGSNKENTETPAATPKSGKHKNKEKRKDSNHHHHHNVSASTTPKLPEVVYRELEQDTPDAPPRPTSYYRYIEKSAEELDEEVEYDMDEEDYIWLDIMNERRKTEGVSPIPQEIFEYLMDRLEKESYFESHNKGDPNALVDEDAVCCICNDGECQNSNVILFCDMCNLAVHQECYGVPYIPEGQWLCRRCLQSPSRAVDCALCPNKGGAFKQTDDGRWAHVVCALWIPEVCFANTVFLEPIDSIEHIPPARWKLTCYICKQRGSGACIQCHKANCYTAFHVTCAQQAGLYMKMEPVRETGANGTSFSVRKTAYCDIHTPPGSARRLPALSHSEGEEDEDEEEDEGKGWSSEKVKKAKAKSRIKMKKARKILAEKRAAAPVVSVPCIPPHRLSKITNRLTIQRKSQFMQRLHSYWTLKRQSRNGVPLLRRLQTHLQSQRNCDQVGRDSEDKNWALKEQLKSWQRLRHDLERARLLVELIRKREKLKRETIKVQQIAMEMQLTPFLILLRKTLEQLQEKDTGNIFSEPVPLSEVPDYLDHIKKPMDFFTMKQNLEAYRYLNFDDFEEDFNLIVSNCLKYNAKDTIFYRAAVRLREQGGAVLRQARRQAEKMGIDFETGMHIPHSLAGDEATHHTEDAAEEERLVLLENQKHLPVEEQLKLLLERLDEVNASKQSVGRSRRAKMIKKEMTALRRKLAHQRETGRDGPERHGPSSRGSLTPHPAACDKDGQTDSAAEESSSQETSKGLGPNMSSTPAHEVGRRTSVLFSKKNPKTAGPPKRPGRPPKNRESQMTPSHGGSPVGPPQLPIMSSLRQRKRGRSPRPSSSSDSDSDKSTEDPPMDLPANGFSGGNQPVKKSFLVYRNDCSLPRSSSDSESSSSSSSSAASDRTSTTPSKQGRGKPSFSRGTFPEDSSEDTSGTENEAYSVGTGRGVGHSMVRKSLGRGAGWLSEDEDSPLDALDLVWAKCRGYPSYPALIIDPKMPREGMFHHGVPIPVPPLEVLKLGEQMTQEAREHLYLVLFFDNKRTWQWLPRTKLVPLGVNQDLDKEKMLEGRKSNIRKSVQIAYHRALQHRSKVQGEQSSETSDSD
Procedure, shortened: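 Isothermal titration calorimetry with recombinant BRPF1 (200–400 μM) in the injection syringe titrated into ligand (20–40 μM) in the sample cell. Kd was fitted from the titrations and reported with its P99 interval.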

[1] = Inhibition of HDAC (unknown origin); design: species or system Homo sapiens
HEK293 = experiment: (§1) Cytotoxicity against human HEK293 assessed as reduction in cell viability incubated for 24 hrs by AlamarBlue assay; format: cell-based; conditions: hek293, 24 h
Procedure, shortened: (§2)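 HEK293 cells were grown at 37 °C under 5% CO2 in DMEM with 10% FCS and 5 mM glutamine and seeded at 1.5 x 10³ cells per well. Compound at 50 μM was added at once. After 24 h AlamarBlue was added for another 21 h, and fluorescence was read at Ex 560/Em 590 nm. Triplicates over three independent experiments.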

THP-1 [2] = experiment: Antiproliferative activity against human THP-1 assessed as reduction in cell growth at 100 uM by CellTiter-non radioactive cell proliferation assay; format: functional
THP-1 [3] = experiment: Antiproliferative activity against human THP-1 assessed as reduction in cell growth at 20 uM by CellTiter-non radioactive cell proliferation assay; format: functional
THP-1 [4] = experiment: Antiproliferative activity against human THP-1 assessed as reduction in cell growth at 4 uM by CellTiter-non radioactive cell proliferation assay; format: functional
HL-60 [5] = experiment: Antiproliferative activity against human HL60 assessed as reduction in cell growth at 100 uM by CellTiter-non radioactive cell proliferation assay; format: functional
HL-60 [6] = experiment: Antiproliferative activity against human HL60 assessed as reduction in cell growth at 20 uM by CellTiter-non radioactive cell proliferation assay; format: functional
HL-60 [7] = experiment: Antiproliferative activity against human HL60 assessed as reduction in cell growth at 4 uM by CellTiter-non radioactive cell proliferation assay; format: functional
Procedure, shortened: (§3)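 HL60 cells plated at 5000 per well and given inhibitor or DMSO vehicle immediately. Compounds diluted from 200x DMSO stocks; three replicates per concentration. Growth read by CellTiter 96 Aqueous (MTS) assay. GI50 is the concentration cutting metabolically active cells by 50% versus DMSO control, taken from absorbance against log concentration.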

THP-1 (Homo sapiens) = experiment: Antiproliferative activity against human THP-1 assessed as reduction in metabolically active cells by CellTiter-non radioactive cell proliferation assay
Histone deacetylase 1 [8] = biological target: T2, Histone deacetylase 1 (Homo sapiens, UniProt Q13547); experiment: Inhibition of recombinant human HDAC1 using Z-(Ac)Lys-AMC as substrate after 90 mins by fluorescence based micro plate assay
T2 sequence (Q13547 whole entry): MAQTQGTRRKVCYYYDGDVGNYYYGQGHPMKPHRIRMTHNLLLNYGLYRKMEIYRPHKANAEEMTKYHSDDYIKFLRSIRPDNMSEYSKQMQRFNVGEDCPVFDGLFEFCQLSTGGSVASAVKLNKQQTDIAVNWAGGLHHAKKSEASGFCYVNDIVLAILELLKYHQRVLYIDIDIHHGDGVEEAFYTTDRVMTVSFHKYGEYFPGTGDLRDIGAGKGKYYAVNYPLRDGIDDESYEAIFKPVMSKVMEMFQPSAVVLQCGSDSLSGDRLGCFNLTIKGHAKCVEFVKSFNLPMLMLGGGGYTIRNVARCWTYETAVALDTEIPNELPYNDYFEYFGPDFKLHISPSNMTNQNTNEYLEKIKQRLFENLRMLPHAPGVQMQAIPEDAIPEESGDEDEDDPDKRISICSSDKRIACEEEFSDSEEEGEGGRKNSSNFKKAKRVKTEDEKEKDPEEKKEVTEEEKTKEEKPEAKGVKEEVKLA
Procedure, shortened: (§4)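 Recombinant human HDAC1 or HDAC6 incubated 90 min at 37 °C with 10.5 μM ZMAL (Z-(Ac)Lys-AMC) and increasing inhibitor concentrations, using a homogeneous fluorescence assay. Fluorescence read at Ex 390/Em 460 nm.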

[9] = biological target: T3, Protein deacetylase HDAC6 (Homo sapiens) (UniProt Q9UBN7); experiment: Inhibition of recombinant human HDAC6 at 1 uM using Z-(Ac)Lys-AMC as substrate after 90 mins by fluorescence based micro plate assay; procedure, shortened: as §4
T3 sequence (whole entry): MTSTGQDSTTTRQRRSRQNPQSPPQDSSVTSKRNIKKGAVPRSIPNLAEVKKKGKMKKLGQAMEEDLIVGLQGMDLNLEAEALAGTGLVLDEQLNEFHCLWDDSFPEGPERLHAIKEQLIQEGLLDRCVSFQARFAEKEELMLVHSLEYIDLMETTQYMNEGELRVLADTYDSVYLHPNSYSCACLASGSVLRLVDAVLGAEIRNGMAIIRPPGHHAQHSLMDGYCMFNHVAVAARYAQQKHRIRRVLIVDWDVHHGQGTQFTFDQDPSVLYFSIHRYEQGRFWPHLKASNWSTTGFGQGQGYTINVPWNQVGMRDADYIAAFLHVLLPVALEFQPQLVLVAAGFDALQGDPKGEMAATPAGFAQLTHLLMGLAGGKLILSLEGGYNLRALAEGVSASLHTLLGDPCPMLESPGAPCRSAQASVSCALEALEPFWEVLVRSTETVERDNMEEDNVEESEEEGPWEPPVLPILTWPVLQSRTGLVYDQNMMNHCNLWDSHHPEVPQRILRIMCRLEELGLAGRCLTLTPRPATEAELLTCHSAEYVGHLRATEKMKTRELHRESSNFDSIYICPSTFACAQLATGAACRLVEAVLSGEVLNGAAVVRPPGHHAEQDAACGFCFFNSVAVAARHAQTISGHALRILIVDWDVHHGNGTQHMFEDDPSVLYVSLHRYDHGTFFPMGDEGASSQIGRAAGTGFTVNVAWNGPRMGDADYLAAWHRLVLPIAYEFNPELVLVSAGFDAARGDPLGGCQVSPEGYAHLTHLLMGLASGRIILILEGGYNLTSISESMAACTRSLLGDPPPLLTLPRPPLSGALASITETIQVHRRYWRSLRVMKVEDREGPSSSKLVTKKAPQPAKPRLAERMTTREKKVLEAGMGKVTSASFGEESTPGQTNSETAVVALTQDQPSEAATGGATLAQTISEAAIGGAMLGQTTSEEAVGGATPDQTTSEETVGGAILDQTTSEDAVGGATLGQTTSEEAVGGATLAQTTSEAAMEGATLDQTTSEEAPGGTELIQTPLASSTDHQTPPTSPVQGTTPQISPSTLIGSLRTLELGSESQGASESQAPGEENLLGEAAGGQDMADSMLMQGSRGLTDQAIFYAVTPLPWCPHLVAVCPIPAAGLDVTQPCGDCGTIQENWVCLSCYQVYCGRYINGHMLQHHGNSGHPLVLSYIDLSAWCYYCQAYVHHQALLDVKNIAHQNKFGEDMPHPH

[10] = biological target: T3, Protein deacetylase HDAC6 (Homo sapiens); experiment: Inhibition of recombinant human HDAC6 at 10 uM using Z-(Ac)Lys-AMC as substrate after 90 mins by fluorescence based micro plate assay; procedure, shortened: as §4
Histone deacetylase 8 = biological target: T4, Histone deacetylase 8 (Homo sapiens, UniProt Q9BY41); experiment: Inhibition of human recombinant HDAC8 using H2N-Arg-His-Lys(Ac)-Lys(Ac)-AMC as substrate after 90 mins by fluorescence based micro plate assay
T4 sequence (Q9BY41 whole entry): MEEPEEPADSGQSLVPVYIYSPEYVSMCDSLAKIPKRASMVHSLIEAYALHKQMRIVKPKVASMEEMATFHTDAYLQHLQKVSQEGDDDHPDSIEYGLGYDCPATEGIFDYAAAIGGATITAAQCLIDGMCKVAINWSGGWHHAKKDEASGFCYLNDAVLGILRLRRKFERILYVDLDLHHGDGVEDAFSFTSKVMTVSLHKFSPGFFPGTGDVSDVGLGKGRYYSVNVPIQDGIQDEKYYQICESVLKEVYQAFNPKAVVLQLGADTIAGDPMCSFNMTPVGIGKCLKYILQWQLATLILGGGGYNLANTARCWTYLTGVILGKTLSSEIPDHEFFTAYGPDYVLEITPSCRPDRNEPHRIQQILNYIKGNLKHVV

[11] = as §1; format: cell-based; conditions: HEK293 cells, read-out: INH; procedure, shortened: as §2
THP-1 [12] = experiment: Antiproliferative activity against human THP-1 assessed as reduction in cell growth at 1 uM by CellTiter-non radioactive cell proliferation assay; format: functional
HL-60 [13] = experiment: Antiproliferative activity against human HL60 assessed as reduction in cell growth at 1 uM by CellTiter-non radioactive cell proliferation assay; format: functional
HL-60 [14] = experiment: Antiproliferative activity against human HL60 assessed as reduction in cell growth at 50 uM by CellTiter-non radioactive cell proliferation assay; format: functional; procedure, shortened: as §3
Histone deacetylase 1 [15] = biological target: T2, Histone deacetylase 1; experiment: Inhibition of recombinant human HDAC1 at 1 uM using Z-(Ac)Lys-AMC as substrate after 90 mins by fluorescence based micro plate assay; procedure, shortened: as §4
Histone deacetylase 1 [16] = biological target: T2, Histone deacetylase 1; experiment: Inhibition of recombinant human HDAC1 at 10 uM using Z-(Ac)Lys-AMC as substrate after 90 mins by fluorescence based micro plate assay; procedure, shortened: as §4
[17] = biological target: T5, Protein deacetylase HDAC6 (Homo sapiens, UniProt Q9UBN7); experiment: Inhibition of recombinant human HDAC6 using Z-(Ac)Lys-AMC as substrate after 90 mins by fluorescence based micro plate assay; procedure, shortened: as §4
T5 sequence (Q9UBN7 whole entry): T3 sequence (whole entry)

[18] = Chemical stability of the compound in standard cellular assay conditions measured after 4 days; format: physicochemical; conditions: 96 h; time 4 day
Procedure, shortened: (§5)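 Compounds were incubated at 37 °C in DMEM (cellular assay conditions) or in PBS pH 7.4 (in vitro assay conditions) for various times up to 4 days. The parent compound and any hydrolysis products were detected and quantified by HPLC.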

[19] = Stability of the compound in phosphate buffer at pH 7.4 measured after 4 days; format: physicochemical; conditions: pH 7.4, 96 h, time 4 day; procedure, shortened: as §5

Structure (SMILES) | IC50 (Histone deacetylase 1 [8]) [nM] | IC50 (Histone deacetylase 8) [nM] | Kd (Peregrin; read-out: Kd) [nM] | inhibition at 100 µM (THP-1 [2]) [%] | inhibition at 20 µM (THP-1 [3]) [%] | inhibition at 100 µM (HL-60 [5]) [%] | inhibition at 20 µM (HL-60 [6]) [%] | inhibition at 4 µM (HL-60 [7]) [%] | inhibition at 1 µM (THP-1 [12]) [%] | inhibition at 1 µM (HL-60 [13]) [%] | also measured
O=C(CCCCCCOc1ccccc1C(=O)Nc1ncnc2[nH]cnc12)NO | – | – | – | – | – | – | – | – | – | – | Kd (Peregrin): 2700 nM; IC50 [1]: 260 nM
COC(=O)c1ccc(OC)c(S(=O)(=O)Nc2ccc3c(c2)cc(C)c(=O)n3C)c1 | – | – | – | 102 | 101 | 66 | 44 | 39 | – | – | Activity (HEK293): Non-Toxic; inhibition at 4 µM (THP-1 [4]): 40%; GI50 (THP-1 (Homo sapiens)): 5500 nM
COc1ccc(C(=O)NO)cc1NCc1ccc(OCCCCC(=O)Nc2ccc3c(c2)cc(C)c(=O)n3C)cc1 | 5200 | 956 | 4080 | – | 0 | 0 | 0 | 0 | – | – | inhibition [9]: 50%; inhibition [10]: 68%; cytotoxicity at 24 h [11]: 15%
Cc1cc2cc(NC(=O)c3ccc(S(=O)(=O)Nc4ccc5c(c4)cc(C)c(=O)n5C)cc3)ccc2n(C)c1=O | – | – | – | 73 | 84 | – | 55 | – | 0 | 20 | inhibition at 50 µM (HL-60 [14]): 48%

The next lines start with results.

IC50 (Histone deacetylase 1 [8]) [nM] | IC50 (Histone deacetylase 8) [nM] | Kd (Peregrin; read-out: Kd) [nM] | Structure (SMILES) | inhibition at 100 µM (THP-1 [2]) [%] | inhibition at 20 µM (THP-1 [3]) [%] | inhibition at 100 µM (HL-60 [5]) [%] | inhibition at 20 µM (HL-60 [6]) [%] | inhibition at 4 µM (HL-60 [7]) [%] | inhibition at 1 µM (THP-1 [12]) [%] | inhibition at 1 µM (HL-60 [13]) [%] | also measured
– | 560 | 234 | Cc1cc2cc(NS(=O)(=O)c3cc(C(=O)NO)ccc3Cl)ccc2n(C)c1=O | 21 | 8 | 33 | 32 | 29 | – | – | inhibition (Histone deacetylase 1 [15]): 13%; inhibition (Histone deacetylase 1 [16]): 31%; inhibition [9]: 13%; inhibition [10]: 59%; inhibition at 4 µM (THP-1 [4]): 16%
545 | 360 | 1500 | Cc1cc2cc(NS(=O)(=O)Cc3ccc(C(=O)NO)cc3)ccc2n(C)c1=O | 89 | 8 | 27 | 0 | – | 0 | 5 | IC50 [17]: 152 nM; Stabilty [18]: Stable; Stabilty [19]: Stable
797 | 908 | 175 | Cc1cc2cc(NS(=O)(=O)c3ccc(C(=O)NO)cc3)ccc2n(C)c1=O | 78 | – | 34 | 6 | – | 0 | 3 | IC50 [17]: 344 nM

From ChEMBL document CHEMBL4765345, “Design, synthesis, and biological evaluation of dual targeting inhibitors of histone deacetylase 6/8 and bromodomain BRPF1” (Eur J Med Chem, 2020)
